Experiments:
Procathepsin L = Procathepsin L (Homo sapiens, UniProt P07711); assay: Inhibition of recombinant human cathepsin L
Cathepsin K = target: T1, Cathepsin K (Homo sapiens, UniProt P43235); assay: Inhibition of recombinant human cathepsin K
T1 sequence (P43235 whole entry): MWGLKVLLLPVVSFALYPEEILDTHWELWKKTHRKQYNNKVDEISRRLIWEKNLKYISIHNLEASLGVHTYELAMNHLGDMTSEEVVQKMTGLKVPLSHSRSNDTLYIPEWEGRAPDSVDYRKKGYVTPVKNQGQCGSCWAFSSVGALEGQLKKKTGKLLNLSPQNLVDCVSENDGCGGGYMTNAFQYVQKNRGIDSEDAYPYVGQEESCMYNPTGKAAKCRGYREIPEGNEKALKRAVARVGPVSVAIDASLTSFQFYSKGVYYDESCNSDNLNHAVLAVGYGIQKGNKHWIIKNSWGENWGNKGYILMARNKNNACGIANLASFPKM

Cathepsin S = Cathepsin S (Homo sapiens, UniProt P25774); assay: Inhibition of recombinant human cathepsin S
[1] = Terminal half life in rat; assay type: ADME, organism-based; details: in vivo
Method in brief: (§1)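 Cassette dosing of six compounds to conscious, fed, permanently cannulated rats. IV bolus of 1 mg kg^-1 in N-methyl-2-pyrrolidone/PEG200 (30:70, v/v). Oral dose of 3 mg kg^-1, dissolved or suspended with sonication in 1% tartaric acid plus 1% carboxymethyl cellulose in water. Same animals received both routes, with a 48 h washout between them. Femoral arterial blood sampled over 24 h. Plasma extracted by acetonitrile precipitation and parent drug quantified by HPLC/MS.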

Rattus norvegicus = assay: Cmax in rat at 3 mg/kg, po normalized to 1 mg/kg; assay type: ADME, organism-based; parameters: dose 3 mg/kg, route oral; details: in vivo; method in brief: as §1
[2] = Volume of distribution in rat; assay type: ADME, organism-based; details: in vivo, read-out: Vss; method in brief: as §1
[3] = Oral bioavailability in rat; assay type: ADME, organism-based; details: in vivo; method in brief: as §1
[4] = Clearance in rat; assay type: ADME, organism-based; details: in vivo; method in brief: as §1

Procathepsin L, sequence (P07711 whole entry): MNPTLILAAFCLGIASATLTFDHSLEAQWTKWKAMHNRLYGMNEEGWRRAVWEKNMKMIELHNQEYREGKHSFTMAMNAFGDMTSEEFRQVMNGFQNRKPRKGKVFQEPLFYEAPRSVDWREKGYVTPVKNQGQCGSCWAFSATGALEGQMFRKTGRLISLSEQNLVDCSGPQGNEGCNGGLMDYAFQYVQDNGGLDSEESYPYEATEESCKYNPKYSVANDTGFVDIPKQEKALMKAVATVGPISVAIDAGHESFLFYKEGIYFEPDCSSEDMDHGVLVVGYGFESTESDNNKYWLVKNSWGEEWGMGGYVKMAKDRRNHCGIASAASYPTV
Cathepsin S, sequence (P25774 whole entry): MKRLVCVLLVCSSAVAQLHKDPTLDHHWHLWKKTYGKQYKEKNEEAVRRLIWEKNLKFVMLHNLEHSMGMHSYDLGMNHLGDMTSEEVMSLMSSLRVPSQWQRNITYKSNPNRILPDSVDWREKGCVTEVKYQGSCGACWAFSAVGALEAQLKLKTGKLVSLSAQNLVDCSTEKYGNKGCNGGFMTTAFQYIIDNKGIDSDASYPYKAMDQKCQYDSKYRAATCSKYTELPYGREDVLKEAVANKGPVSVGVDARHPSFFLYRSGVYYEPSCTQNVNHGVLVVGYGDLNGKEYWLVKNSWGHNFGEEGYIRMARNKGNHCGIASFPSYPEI

Row | SMILES | IC50 (Procathepsin L) | IC50 (Cathepsin K) | IC50 (Cathepsin S) | half-life [1] | Cmax (Rattus norvegicus) | Vd [2] | bioavailability [3] | clearance [4]
1 | Cc1ccc(C[C@@H](C#N)NC(=O)[C@H](CC(C)C)NC(=O)OCc2ccccc2)cc1 | 9900 nM | 48 nM | > 10000 nM |  |  |  |  | 
2 | CC(C)C[C@H](NC(=O)OCc1ccccc1)C(=O)N[C@H](C#N)COC(C)(C)C | 2800 nM | 240 nM | 900 nM |  |  |  |  | 
3 | CC(C)C[C@H](NC(=O)OCc1ccccc1)C(=O)N[C@H](C#N)COCc1ccccc1 | 1700 nM | 9 nM | 969 nM | 2.2 h | 44.3 nM | 4.6 L/kg | 26.4% | 45 mL/min/kg
4 | Cc1cccc(C[C@@H](C#N)NC(=O)[C@H](CC(C)C)NC(=O)OCc2ccccc2)c1 | 7700 nM | 120 nM | 2300 nM |  |  |  |  | 
5 | CC(C)C[C@H](NC(=O)OCc1ccccc1)C(=O)N[C@H](C#N)Cc1ccc(C(F)(F)F)cc1 | 8000 nM | 43 nM | > 10000 nM |  |  |  |  | 
6 | CC(C)C[C@H](NC(=O)CN1CCC(c2ccccc2)CC1)C(=O)N[C@H](C#N)COCc1ccccc1 | 1200 nM | 83 nM | 140 nM |  |  |  |  | 
7 | CC(C)C[C@H](NC(=O)OCc1ccccc1)C(=O)N[C@H](C#N)Cc1ccc(OCc2ccccc2)cc1 | > 10000 nM | > 1000 nM | > 10000 nM |  |  |  |  | 
8 | CC(C)C[C@H](NC(=O)OCc1ccccc1)C(=O)N[C@H](C#N)Cc1ccc(OC(C)(C)C)cc1 | 1400 nM | 398 nM | > 10000 nM |  |  |  |  | 

The next compounds have a lower IC50 (Procathepsin L) than those just listed; values first:

Row | IC50 (Procathepsin L) | IC50 (Cathepsin K) | IC50 (Cathepsin S) | half-life [1] | Cmax (Rattus norvegicus) | Vd [2] | bioavailability [3] | clearance [4] | SMILES
9 | 1100 nM | 63 nM | 700 nM |  |  |  |  |  | COc1ccc(C[C@@H](C#N)NC(=O)[C@H](CC(C)C)NC(=O)OCc2ccccc2)cc1
10 | 190 nM | 430 nM | 41 nM |  |  |  |  |  | CC(C)C[C@H](NC(=O)C(C)(C)Nc1ccc(Cl)cc1)C(=O)N[C@H](C#N)COCc1ccccc1
11 | 330 nM | 9 nM | 180 nM | 1 h | 2.5 nM | 18 L/kg | 3.5% | 320 mL/min/kg | CC(C)C[C@H](NC(=O)CN1CCN(c2ccncc2)CC1)C(=O)N[C@H](C#N)COCc1ccccc1
12 | 154 nM | < 1 nM | 29 nM |  |  |  |  |  | CC(C)C[C@H](NC(=O)c1cc2ccccc2[nH]1)C(=O)N[C@H](C#N)COCc1ccccc1
13 | 660 nM |  | 240 nM |  |  |  |  |  | Cc1nccn1CC(=O)N[C@@H](CC(C)C)C(=O)N[C@H](C#N)COCc1ccccc1
14 | 83 nM | < 1 nM | 47 nM | 1.4 h | 51.1 nM | 7.7 L/kg | 30.1% | 82 mL/min/kg | CC(C)C[C@H](NC(=O)c1cc2ccccc2n1C)C(=O)N[C@H](C#N)COCc1ccccc1
15 | 110 nM | 24 nM | 130 nM | 0.2 h | 11.3 nM | 4.3 L/kg | 4.6% | 396 mL/min/kg | Cc1nc[nH]c1CC(=O)N[C@@H](CC(C)C)C(=O)N[C@H](C#N)COCc1ccccc1
16 | < 30 nM | < 1 nM | 52 nM | 3.1 h | 3.5 nM | 13.6 L/kg | 10.1% | 141 mL/min/kg | CC(C)C[C@H](NC(=O)C(C)(C)Oc1ccc(Cl)cc1)C(=O)N[C@H](C#N)COCc1ccccc1
